The term IC50 denotes the point on the concentration scale where inhibition reaches its midpoint. Higher therefore signals weaker potency in that assay.

These results are taken from ChEMBL document CHEMBL2057128, “Chemoenzymatic synthesis and biological evaluation of 2- and 3-hydroxypyridine derivatives against Leishmania mexicana” (Bioorg Med Chem, 2012).

Values after ≈ are worked out from the molar mass of the structure shown. Active and inactive are the calls of the source. The calls are words filed in the database; no cut-off is given here.

One assay relates to Leishmania mexicana. The assay is described as follows: Growth inhibition of promastigote form of Leishmania mexicana at 10 ug/mL measured after 6 days by neubauer chamber analysis. The format is functional. The following applies: 144 h, read-out: GI. An outline of the steps:
(§1)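 Promastigotes grown at 28 °C in cell-free medium (Na2HPO4, KCl, glucose, pH about 7.5) supplemented after sterilization with penicillin (100 IU/mL), streptomycin, haemin and 20% v/v heat-inactivated fetal calf serum. Cultures started from exponential-phase inocula, shaken manually twice daily, compounds added with DMSO at 0.1% final. Parasites counted in a Neubauer chamber every two days over 10 days.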
Regarding `CC(=O)OCCCCCCCCCCCCOc1cccnc1`, the inhibition of growth at 10 µg/mL stood at 25%.
Same read-out and setting: the value for `OCCCCCCCCCCCCOc1cccnc1` was 25%.

For the next assay, the system named is Leishmania mexicana. As to the kind of experiment: Growth inhibition of promastigote form of Leishmania mexicana at 20 ug/mL measured after 10 days by neubauer chamber analysis. The format is functional. The following applies: 240 h, read-out: GI. In outline:
as §1
Consider `CC(=O)OCCCCCCCCCCCCOc1cccnc1`, for which the inhibition of growth at 20 µg/mL stood at 80%.
The same measure, in the same setting: for `OCCCCCCCCCCCCOc1cccnc1` the value was 95%.

Another assay has as its system Leishmania mexicana. The assay is described as follows: Antileishmanial activity against promastigote form of Leishmania mexicana from 10 to 50 ug/mL measured every 2 days for 10 days by neubauer chamber analysis. The format is functional, organism-based.
Conditions: not given
An outline of the steps:
as §1
As to `CC(=O)OCCCCCCOc1cccnc1`, the outcome was inactive.
Take `CC(=O)OCCCCCCOc1ccccn1`: the outcome was inactive.
Still for that read-out and setting: the value for `OCCCCCCCOc1cccnc1` was “inactive”.
On to `OCCCCCCOc1cccnc1`, for which the outcome was inactive.
The same measure, in the same setting: for `CC(=O)OCCCCCCCOc1ccccn1` the value was “inactive”; for `CC(=O)OCCCCCCCOc1cccnc1`, “inactive”.
On the same count and under the same terms, the value for `OCCCCCCCCCOc1cccnc1` was “inactive”; that for `OCCCCCCCCCCOc1cccnc1` was “inactive”.
Same read-out and setting: the value for `OCCCCCCCCCCCOc1cccnc1` was “inactive”.
In the case of `OCCCCCCCCCCOc1ccccn1`, the result was inactive.
Same read-out and setting: the value for `CCC(=O)OCCCCCCCCCCCOc1ccccn1` was “inactive”; that for `OCCCCCCCCCOc1ccccn1` was “inactive”; that for `CC(=O)OCCCCCCCCCOc1ccccn1` was “inactive”.
Same read-out and setting: the value for `CC(=O)OCCCCCCCCOc1ccccn1` was “inactive”; that for `OCCCCCCOc1ccccn1` was “inactive”.
Still for that read-out and setting: the value for `CC(=O)OCCCCCCCCCCCOc1cccnc1` was “inactive”; that for `CC(=O)OCCCCCCCCOc1cccnc1` was “inactive”; that for `OCCCCCCCCOc1ccccn1` was “inactive”.
In the case of `CC(=O)OCCCCCCCCCCCCOc1ccccn1`, the result was inactive.
Same read-out and setting: the value for `CC(=O)OCCCCCCCCCCCOc1ccccn1` was “inactive”; that for `CCC(=O)OCCCCCCCCCCCOc1cccnc1` was “inactive”.
As for `OCCCCCCCCCCCCOc1ccccn1`, the outcome was inactive.
Still for that read-out and setting: the value for `OCCCCCCCCCCCOc1ccccn1` was “inactive”; that for `CC(=O)OCCCCCCCCCCOc1ccccn1` was “inactive”.
Same read-out and setting: the value for `OCCCCCCCOc1ccccn1` was “inactive”; that for `OCCCCCCCCOc1cccnc1` was “inactive”.

A further assay relates to Leishmania mexicana. As to the kind of experiment: Growth inhibition of promastigote form of Leishmania mexicana at 20 ug/mL measured after 1 day by neubauer chamber analysis. The format is functional. The following applies: 24 h, read-out: GI.
In the case of `CC(=O)OCCCCCCCCCCCCOc1cccnc1`, the inhibition of growth at 20 µg/mL amounted to 50%.
Turning to `OCCCCCCCCCCCCOc1cccnc1`, the inhibition of growth at 20 µg/mL worked out at 50%.

The test system of the next assay is Leishmania mexicana. The assay is described as follows: Antileishmanial activity against promastigote form of Leishmania mexicana measured every 2 days for 10 days by neubauer chamber analysis. The format is functional, organism-based.
Conditions: not given
In outline: as §1
The compound `CC(=O)OCCCCCCCCCCCCOc1cccnc1` yielded an IC50 of 12 µg/mL (≈ 37.3 µM).
Same read-out and setting: for `OCCCCCCCCCCCCOc1cccnc1` the value was 16 µg/mL (≈ 57.3 µM); for `CN[C@@H]1[C@@H](O)[C@@H](O[C@@H]2[C@@H](O)[C@H](O[C@H]3O[C@H]([C@@H](C)O)[C@@H](O)[C@H](O)[C@H]3N)[C@@H](N)C[C@H]2N)OC[C@]1(C)O` [GENETICIN], 50 µg/mL (≈ 101 µM).
On the same count and under the same terms, for `CC(=O)OCCCCCCCCCCOc1cccnc1` the value was 20 µg/mL (≈ 68.2 µM).
